Experimental data taken from ChEMBL document CHEMBL1129691, “Synthesis and structure-DNA binding relationship analysis of DNA triple-helix specific intercalators” (J Med Chem, 1996).

Experiments:
Nucleic Acid [1] = test: Temperature (delta Tm) for DNA duplex denaturation evaluated by thermal melting; format: nucleic-acid assay
Procedure, shortened: (§1)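 Thermal melting in PIPES buffer (0.01 M PIPES, 0.001 M EDTA, 0.2 M NaCl, pH 7.0). Duplex poly(dA·dT) and triplex poly(dT·dA·dT) are formed by adding DNA stock to buffer. Compound is added at a molar ratio of 0.3 per nucleic acid base (saturating). ΔTm = Tm(complex) − Tm(free DNA), estimated error ±0.5 °C.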

Nucleic Acid [2] = test: Temperature (delta Tm) for DNA triplex to duplex and single stranded transitions [Poly(dT.dA.dT) to Poly(dA.dT) and Poly(dT)]; format: nucleic-acid assay; procedure, shortened: as §1
[3] = PKa value of the N in quinoline ring is determined in 1-cm UV cell titreated with HCl or NaOH; format: physicochemical; settings: buffer
Procedure, shortened: (§2)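 UV-monitored pH titration with HCl or NaOH. Sample is dihydrobromide salt or free base (0.01 mM) in nanopure water with NaCl (4 mM) and EDTA (0.1 mM). UV-vis spectra (220-450 nm) recorded after each addition. pH range spans at least 2 units either side of pKa, at least two points per pH unit. Absorbance at the wavelength of greatest change is normalized and plotted against pH.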

[4] = PKa value of the side chain terminal amino is determined in 1-cm UV cell titreated with HCl or NaOH; format: physicochemical; settings: buffer; procedure, shortened: as §2

Row | SMILES | ΔTm (Nucleic Acid [1]) [°C] | ΔTm (Nucleic Acid [2]) [°C] | pKa [3] | pKa [4]
1 | CN(C)CCNc1cc(-c2cccs2)nc2ccccc12 | 0.7 | 9.4 | – | –
2 | CNCCN(C)c1cc(-c2ccc3cc(C)ccc3c2)nc2ccccc12 | 0.5 | 23 | – | –
3 | CN(C)CCNc1cc(-c2ccc3c(ccc4ccccc43)c2)nc2ccccc12 | 5.2 | 35.3 | – | –
4 | CN(C)CCN(C)c1cc(-c2cccs2)nc2ccccc12 | 0 | 3 | – | –
5 | CN(C)CCNc1cc(-c2cccc3ccccc23)nc2ccccc12 | 0.1 | 1.9 | – | –
6 | Cc1ccc2cc(-c3cc(NCCN(C)C)c4ccccc4n3)ccc2c1 | 2.2 | 32.9 | – | –
7 | CN1CCN(c2cc(-c3ccc4ccccc4c3)nc3ccccc23)CC1 | 0.4 | 19.1 | 5.6 | > 8
8 | CNCCN(C)c1cc(-c2ccc3ccccc3c2)nc2ccccc12 | 0.2 | 24.1 | 6.2 | > 8

More lines, now with the values ahead:

Row | ΔTm (Nucleic Acid [1]) [°C] | ΔTm (Nucleic Acid [2]) [°C] | pKa [3] | pKa [4] | SMILES
9 | 0.3 | 11.9 | – | – | CN(C)CCNc1cc(-c2ccccc2)nc2ccccc12
10 | 0 | 2.1 | – | – | CN(C)CCN(C)C(=O)c1cc(-c2ccc3ccccc3c2)nc2ccccc12
11 | 0.2 | 18.6 | 4.4 | > 8 | CN(C)CCSc1cc(-c2ccc3ccccc3c2)nc2ccccc12
12 | 1.5 | 20.8 | – | – | CNCCN(C)c1cc(-c2ccc3c(c2)Nc2ccccc2S3)nc2ccccc12
13 | 0 | 3.2 | – | – | CN1CCN(c2cc(-c3ccccc3)nc3ccccc23)CC1
14 | 5.5 | 35.6 | 7.1 | > 8 | CN(C)CCNc1cc(-c2ccc3ccccc3c2)nc2ccccc12
15 | 0.4 | 19 | – | – | Cc1ccc2cc(-c3cc(N(C)CCN(C)C)c4ccccc4n3)ccc2c1
16 | 0.4 | 15.5 | – | – | Cc1ccc2cc(-c3cc(N4CCN(C)CC4)c4ccccc4n3)ccc2c1
17 | 2.4 | 33.1 | – | – | CN(C)CCNc1cc(-c2ccc3c(c2)Nc2ccccc2S3)nc2ccccc12
18 | 0.3 | 18.6 | – | – | CN1CCN(c2cc(-c3ccc4c(ccc5ccccc54)c3)nc3ccccc23)CC1
